Key:
[1] = molecular target: D(2) dopamine receptor (Rattus norvegicus) (UniProt P61169); test: Dopamine D2 agonistic activity (2 mg/kg) as percent change in prolactin level in reserpinized rats; type: functional, organism-based
Procedure, shortened: (§1)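 Male Sprague-Dawley rats were given reserpine 15 mg/kg ip as an aqueous suspension 18 h before dosing. Compound in 10% ethanol was given ip; controls received saline. Rats were killed 1 h later and blood was allowed to clot. Serum prolactin was measured by NIAMD radioimmunoassay as ng NIAMD-prolactin-PR-1/mL and expressed as percent change versus control.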

[2] = molecular target: D(2) dopamine receptor (Rattus norvegicus) (UniProt P61169); test: Dopamine D2 agonistic activity (2 mg/kg) as plasma prolactin level in reserpinized rats; type: functional, organism-based; procedure, shortened: as §1
[3] = molecular target: D(2) dopamine receptor (Rattus norvegicus) (UniProt P61169); settings: Plasma

D(2) dopamine receptor (Rattus norvegicus), sequence (P61169 whole entry): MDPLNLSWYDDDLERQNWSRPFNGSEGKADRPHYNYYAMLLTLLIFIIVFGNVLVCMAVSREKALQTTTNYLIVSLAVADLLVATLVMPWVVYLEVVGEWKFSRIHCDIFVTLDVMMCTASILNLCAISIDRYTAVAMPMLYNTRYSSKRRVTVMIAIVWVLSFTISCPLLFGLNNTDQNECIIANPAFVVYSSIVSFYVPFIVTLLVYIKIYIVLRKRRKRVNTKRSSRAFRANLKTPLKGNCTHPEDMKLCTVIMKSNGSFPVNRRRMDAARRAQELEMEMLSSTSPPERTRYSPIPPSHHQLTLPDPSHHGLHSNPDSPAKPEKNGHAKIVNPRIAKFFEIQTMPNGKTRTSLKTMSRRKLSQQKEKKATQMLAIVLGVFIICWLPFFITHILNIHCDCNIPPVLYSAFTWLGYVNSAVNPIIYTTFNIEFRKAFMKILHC

## CCCN(CCC)CCc1cccc2[nH]ccc12
[1]
  Change: -69%
[2]
  PRL: 5 ng/mL

## CCCN(CCC)C1CCc2ccc(NS(C)(=O)=O)cc2C1 (configuration not stated)
[1]
  Change: -41%
[2]
  PRL: 28.3 ng/mL

## CCCN(CCC)CCc1cccc(NS(C)(=O)=O)c1
[1]
  Change: -76%
[2]
  PRL: 12.6 ng/mL

## CCCN(CCC)CCc1cccc(NC(C)=O)c1
[1]
  Change: -19%
[2]
  PRL: 36.9 ng/mL

## CCCN(CCC)C1CCc2cc3cc[nH]c3cc2C1 (configuration not stated)
[1]
  Change: -37%
[2]
  PRL: 30.6 ng/mL

## CCCN(CCC)C1CCc2ccc3[nH]ccc3c2C1 (configuration not stated)
[3]
  PRL: 3.8 ng/mL

## CCCN(CCC)CCc1cccc(NC(=O)C(F)(F)F)c1
[1]
  Change: -21%
[2]
  PRL: 36.8 ng/mL

## CCCN(CCC)C1CCc2ccc(NC(C)=O)cc2C1 (configuration not stated)
[1]
  Change: -19%
[2]
  PRL: 38.9 ng/mL

## CCCN(CCC)CCc1ccc2cc[nH]c2c1
[1]
  Change: 0%
[2]
  PRL: 51.2 ng/mL
